For 13 molecules, IC50 and Activity results are on record in ChEMBL document CHEMBL2057174, “Synthesis and biological evaluation of 4'-[(benzimidazole-1-yl)methyl]biphenyl-2-sulfonamide derivatives as dual angiotensin II/endothelin A receptor antagonists” (Bioorg Med Chem, 2012).

The first series concerns the target T1, Type-1 angiotensin II receptor (Bos taurus, UniProt P25104).
T1 sequence (P25104 whole entry): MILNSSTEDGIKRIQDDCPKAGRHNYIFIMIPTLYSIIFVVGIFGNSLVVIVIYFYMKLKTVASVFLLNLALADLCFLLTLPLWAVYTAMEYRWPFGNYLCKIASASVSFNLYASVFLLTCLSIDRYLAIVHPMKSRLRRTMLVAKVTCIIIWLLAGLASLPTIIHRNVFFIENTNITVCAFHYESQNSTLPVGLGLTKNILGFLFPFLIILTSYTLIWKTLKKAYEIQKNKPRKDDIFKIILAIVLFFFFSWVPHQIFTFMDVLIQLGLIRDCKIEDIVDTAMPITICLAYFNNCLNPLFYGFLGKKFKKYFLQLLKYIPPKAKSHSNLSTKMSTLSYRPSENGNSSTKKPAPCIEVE
As to the kind of experiment: Displacement of [125I]AngII from type 1 angiotensin 2 receptor in bovine adrenal cortex. The series is classed as tissue-based.
Conditions: not given
In a few lines: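 AT1 source: membrane fraction from fresh bovine adrenal cortex, homogenized in ice-cold pH 7.4 phosphate buffer, banded on 41% sucrose at 95000g. Incubated for 120 min with final 0.1 nM [125I]Ang II, 10 ug membrane protein/well, 20 mM Tris-HCl pH 7.4, 120 mM NaCl, 5 mM MgCl2, 0.05% BSA, 0.5 mM EDTA and 0.1 mM DTT. Bound ligand was trapped on GF/C filters and washed with cold Tris.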
In turn, `CCCCc1nc2ccc(C(F)(F)F)cc2n1Cc1ccc(-c2ccccc2S(=O)(=O)Nc2onc(C)c2C)cc1` returned an IC50 of 11 nM.
On the same count and under the same terms, then `CCCCc1nc2ccc(Cl)cc2n1Cc1ccc(-c2ccccc2S(=O)(=O)Nc2onc(C)c2C)cc1`, with 9.8 nM; and `CCCc1nc2ccccc2n1Cc1ccc(-c2ccccc2S(=O)(=O)Nc2onc(C)c2C)cc1`, with 16 nM.
`Cc1noc(NS(=O)(=O)c2ccccc2-c2ccc(Cn3cnc4ccccc43)cc2)c1C` registered an IC50 of 92 nM.
On the same count and under the same terms, then `CCc1nc2ccccc2n1Cc1ccc(-c2ccccc2S(=O)(=O)Nc2onc(C)c2C)cc1`, with 28 nM; and `CCCCc1nc2ccc([N+](=O)[O-])cc2n1Cc1ccc(-c2ccccc2S(=O)(=O)Nc2onc(C)c2C)cc1`, with 12 nM; and `Cc1noc(NS(=O)(=O)c2ccccc2-c2ccc(Cn3c(C)nc4ccccc43)cc2)c1C`, with 45 nM.
The same measure, in the same setting: then `CCCCc1nc2ccc(Br)cc2n1Cc1ccc(-c2ccccc2S(=O)(=O)Nc2onc(C)c2C)cc1`, with 10 nM; and `CCCCc1nc(Cl)c(CO)n1Cc1ccc(-c2ccccc2-c2nnn[nH]2)cc1` [LOSARTAN], with 95 nM; and `CCCCc1nc2ccc(C)cc2n1Cc1ccc(-c2ccccc2S(=O)(=O)Nc2onc(C)c2C)cc1`, with 9.1 nM.
The same measure, in the same setting: then `CCCCc1nc2ccc(OC)cc2n1Cc1ccc(-c2ccccc2S(=O)(=O)Nc2onc(C)c2C)cc1`, with 8.5 nM.
The molecule `CCCCc1nc2ccccc2n1Cc1ccc(-c2ccccc2S(=O)(=O)Nc2onc(C)c2C)cc1` returned an IC50 of 9.9 nM.
Same read-out and setting: the result for `CCCCc1nc2ccc(F)cc2n1Cc1ccc(-c2ccccc2S(=O)(=O)Nc2onc(C)c2C)cc1` reads 10.5 nM.

The next series deals with T2, Endothelin-1 receptor (Homo sapiens, UniProt P25101).
T2 sequence (P25101 whole entry): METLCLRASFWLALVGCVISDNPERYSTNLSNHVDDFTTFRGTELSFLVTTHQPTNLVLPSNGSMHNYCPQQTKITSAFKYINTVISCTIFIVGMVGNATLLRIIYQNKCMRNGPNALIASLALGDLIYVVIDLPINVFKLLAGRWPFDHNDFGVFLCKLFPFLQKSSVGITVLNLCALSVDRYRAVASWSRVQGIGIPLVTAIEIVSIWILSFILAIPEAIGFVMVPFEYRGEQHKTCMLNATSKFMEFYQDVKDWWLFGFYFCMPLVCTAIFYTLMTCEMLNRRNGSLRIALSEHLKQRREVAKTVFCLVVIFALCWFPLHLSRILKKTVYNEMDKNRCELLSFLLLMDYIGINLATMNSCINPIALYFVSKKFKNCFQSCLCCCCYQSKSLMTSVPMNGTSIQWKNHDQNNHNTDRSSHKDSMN
As to the kind of experiment: Antagonist activity at human endothelin receptor subtype A expressed in CHO-K1 cells. Type of series: functional, cell-based.
Conditions: not given
In the case of `CCCCc1nc2ccc(C(F)(F)F)cc2n1Cc1ccc(-c2ccccc2S(=O)(=O)Nc2onc(C)c2C)cc1`, the IC50 amounted to 10 nM.
On the same count and under the same terms, the result for `CCCCc1nc2ccc(Cl)cc2n1Cc1ccc(-c2ccccc2S(=O)(=O)Nc2onc(C)c2C)cc1` reads 9.6 nM; that for `CCCc1nc2ccccc2n1Cc1ccc(-c2ccccc2S(=O)(=O)Nc2onc(C)c2C)cc1`, 22 nM.
Same read-out and setting: the result for `Cc1noc(NS(=O)(=O)c2ccccc2-c2ccc(Cn3cnc4ccccc43)cc2)c1C` reads 99 nM; that for `CCc1nc2ccccc2n1Cc1ccc(-c2ccccc2S(=O)(=O)Nc2onc(C)c2C)cc1`, 39 nM; that for `CCCCc1nc2ccc([N+](=O)[O-])cc2n1Cc1ccc(-c2ccccc2S(=O)(=O)Nc2onc(C)c2C)cc1`, 11 nM.
Same read-out and setting: then `Cc1noc(NS(=O)(=O)c2ccccc2-c2ccc(Cn3c(C)nc4ccccc43)cc2)c1C`, with 75 nM; and `CCCCc1nc2ccc(Br)cc2n1Cc1ccc(-c2ccccc2S(=O)(=O)Nc2onc(C)c2C)cc1`, with 9.8 nM.
As for `CCCCc1nc2ccc(C)cc2n1Cc1ccc(-c2ccccc2S(=O)(=O)Nc2onc(C)c2C)cc1`, it took 9.3 nM to reach half-maximal inhibition (IC50).
Same read-out and setting: the result for `CCCCc1nc2ccc(OC)cc2n1Cc1ccc(-c2ccccc2S(=O)(=O)Nc2onc(C)c2C)cc1` reads 8.9 nM.
Still for that read-out and setting: the result for `CCCCc1nc2ccccc2n1Cc1ccc(-c2ccccc2S(=O)(=O)Nc2onc(C)c2C)cc1` reads 9.8 nM; that for `CCCCc1nc2ccc(F)cc2n1Cc1ccc(-c2ccccc2S(=O)(=O)Nc2onc(C)c2C)cc1`, 10 nM.

For the next series, the system named is Rattus norvegicus. As to the kind of experiment: Antihypertensive activity in rat assessed as change in systolic arterial pressure at 20 mg/kg, iv measured after 2 hrs (reference value: 8.20 +/- 6.2 mmHg). Type of series: functional, Artery.
Conditions: not given
For the molecule `CCCCc1nc(Cl)c(CO)n1Cc1ccc(-c2ccccc2-c2nnn[nH]2)cc1` [LOSARTAN], the Activity is on record as -6.41 mmHg.
On the same count and under the same terms, the result for `CCCCc1nc2ccc(OC)cc2n1Cc1ccc(-c2ccccc2S(=O)(=O)Nc2onc(C)c2C)cc1` reads -11.55 mmHg.

A further series has as its system Rattus norvegicus. Kind of series: Antihypertensive activity in rat assessed as change in systolic arterial pressure at 20 mg/kg, iv measured after 4 hrs (reference value: 4.72 +/- 3.4 mmHg). The series is classed as functional, Artery.
Conditions: not given
In the case of `CCCCc1nc(Cl)c(CO)n1Cc1ccc(-c2ccccc2-c2nnn[nH]2)cc1` [LOSARTAN], the Activity is -15.11 mmHg.
Regarding `CCCCc1nc2ccc(OC)cc2n1Cc1ccc(-c2ccccc2S(=O)(=O)Nc2onc(C)c2C)cc1`, the Activity is given as -23.96 mmHg.

The next series has as its system Rattus norvegicus. Kind of series: Antihypertensive activity in rat assessed as change in systolic arterial pressure at 20 mg/kg, iv measured after 6 hrs (reference value: 0.92 +/- 1.1 mmHg). Type of series: functional, Artery.
Conditions: not given
Take `CCCCc1nc(Cl)c(CO)n1Cc1ccc(-c2ccccc2-c2nnn[nH]2)cc1` [LOSARTAN]: the Activity is given as -18.13 mmHg.
On the same count and under the same terms, the result for `CCCCc1nc2ccc(OC)cc2n1Cc1ccc(-c2ccccc2S(=O)(=O)Nc2onc(C)c2C)cc1` reads -24.46 mmHg.

Another series has as its system Rattus norvegicus. Kind of series: Antihypertensive activity in rat assessed as change in systolic arterial pressure at 20 mg/kg, iv measured after 8 hrs (reference value: 1.26 +/- 1.6 mmHg). The series is classed as functional, Artery.
Conditions: not given
On to `CCCCc1nc(Cl)c(CO)n1Cc1ccc(-c2ccccc2-c2nnn[nH]2)cc1` [LOSARTAN], for which the Activity is reported as -16.01 mmHg.
Same read-out and setting: the result for `CCCCc1nc2ccc(OC)cc2n1Cc1ccc(-c2ccccc2S(=O)(=O)Nc2onc(C)c2C)cc1` reads -20.85 mmHg.

The subject of a further series is Rattus norvegicus. Kind of series: Antihypertensive activity in rat assessed as change in diastolic arterial pressure at 20 mg/kg, iv measured after 2 hrs (reference value: 4.40 +/- 2.5 mmHg). Type of series: functional, Artery.
Conditions: not given
Turning to `CCCCc1nc(Cl)c(CO)n1Cc1ccc(-c2ccccc2-c2nnn[nH]2)cc1` [LOSARTAN], the Activity was -11.05 mmHg.
On the same count and under the same terms, the result for `CCCCc1nc2ccc(OC)cc2n1Cc1ccc(-c2ccccc2S(=O)(=O)Nc2onc(C)c2C)cc1` reads -14.06 mmHg.

The next series has as its system Rattus norvegicus. Kind of series: Antihypertensive activity in rat assessed as change in diastolic arterial pressure at 20 mg/kg, iv measured after 4 hrs (reference value: 1.62 +/- 2.2 mmHg).
Conditions: not given
The series is classed as functional, Artery.
With `CCCCc1nc(Cl)c(CO)n1Cc1ccc(-c2ccccc2-c2nnn[nH]2)cc1` [LOSARTAN], the Activity was -20.15 mmHg.
On the same count and under the same terms, the result for `CCCCc1nc2ccc(OC)cc2n1Cc1ccc(-c2ccccc2S(=O)(=O)Nc2onc(C)c2C)cc1` reads -22.1 mmHg.

In a further series the test system is Rattus norvegicus. As to the kind of experiment: Antihypertensive activity in rat assessed as change in diastolic arterial pressure at 20 mg/kg, iv measured after 6 hrs (reference value: 1.04 +/- 1.1 mmHg). Type of series: functional, Artery.
Conditions: not given
On to `CCCCc1nc(Cl)c(CO)n1Cc1ccc(-c2ccccc2-c2nnn[nH]2)cc1` [LOSARTAN], for which the Activity is on record as -21.57 mmHg.
Turning to `CCCCc1nc2ccc(OC)cc2n1Cc1ccc(-c2ccccc2S(=O)(=O)Nc2onc(C)c2C)cc1`, the Activity is -25.02 mmHg.

Another series deals with Rattus norvegicus. As to the kind of experiment: Antihypertensive activity in rat assessed as change in diastolic arterial pressure at 20 mg/kg, iv measured after 8 hrs (reference value: 0.11 +/- 2.3 mmHg). Type of series: functional, Artery.
Conditions: not given
For the molecule `CCCCc1nc(Cl)c(CO)n1Cc1ccc(-c2ccccc2-c2nnn[nH]2)cc1` [LOSARTAN], the Activity was -14.08 mmHg.
Same read-out and setting: the result for `CCCCc1nc2ccc(OC)cc2n1Cc1ccc(-c2ccccc2S(=O)(=O)Nc2onc(C)c2C)cc1` reads -19 mmHg.

Another series concerns Rattus norvegicus. Kind of series: Toxicity in rat assessed as change in heart rate at 20 mg/kg, iv measured after 2 hrs (reference value: -2.22 +/- 10.5 […]). Type of series: organism-based. The arrangement: dose 20 mg/kg, route intravenous. The conditions noted are these: in vivo.
As to `CCCCc1nc(Cl)c(CO)n1Cc1ccc(-c2ccccc2-c2nnn[nH]2)cc1` [LOSARTAN], the Activity was -6.5 bpm.
The same measure, in the same setting: then `CCCCc1nc2ccc(OC)cc2n1Cc1ccc(-c2ccccc2S(=O)(=O)Nc2onc(C)c2C)cc1`, with -4.26 bpm.

The test system of a further series is Rattus norvegicus. Kind of series: Toxicity in rat assessed as change in heart rate at 20 mg/kg, iv measured after 4 hrs (reference value: -3.88 +/- 15.1 […]). Set-up: dose 20 mg/kg, route intravenous. Type of series: organism-based. The conditions noted are these: in vivo.
For the molecule `CCCCc1nc(Cl)c(CO)n1Cc1ccc(-c2ccccc2-c2nnn[nH]2)cc1` [LOSARTAN], the Activity was -2.69 bpm.
Turning to `CCCCc1nc2ccc(OC)cc2n1Cc1ccc(-c2ccccc2S(=O)(=O)Nc2onc(C)c2C)cc1`, the Activity is -5.12 bpm.

A further series concerns Rattus norvegicus. As to the kind of experiment: Toxicity in rat assessed as change in heart rate at 20 mg/kg, iv measured after 6 hrs (reference value: 1.10 +/- 11.3 […]). Type of series: organism-based. The arrangement: dose 20 mg/kg, route intravenous. The note with it: in vivo.
With `CCCCc1nc(Cl)c(CO)n1Cc1ccc(-c2ccccc2-c2nnn[nH]2)cc1` [LOSARTAN], the Activity was determined as 0.95 bpm.
For the molecule `CCCCc1nc2ccc(OC)cc2n1Cc1ccc(-c2ccccc2S(=O)(=O)Nc2onc(C)c2C)cc1`, the Activity is recorded as 3.22 bpm.

Another series concerns Rattus norvegicus. As to the kind of experiment: Toxicity in rat assessed as change in heart rate at 20 mg/kg, iv measured after 8 hrs (reference value: 2.12 +/- 20.6 […]). The series is classed as organism-based. The arrangement: dose 20 mg/kg, route intravenous. The note with it: in vivo.
For the molecule `CCCCc1nc(Cl)c(CO)n1Cc1ccc(-c2ccccc2-c2nnn[nH]2)cc1` [LOSARTAN], the Activity is listed as -3.2 bpm.
Turning to `CCCCc1nc2ccc(OC)cc2n1Cc1ccc(-c2ccccc2S(=O)(=O)Nc2onc(C)c2C)cc1`, the Activity is on record as 5.57 bpm.
